According to ChEMBL document CHEMBL5352507, “Discovery of a Pan-Melanocortin Receptor Antagonist [Ac-DPhe(pI)-Arg-Nal(2')-Orn-NH2] at the MC1R, MC3R, MC4R, and MC5R that Mediates an Increased Feeding Response in Mice and a 40-Fold Selective MC1R Antagonist [Ac-DPhe(pI)-DArg-Nal(2')-Arg-NH2]” (J Med Chem, 2023):
Activity calls are given as the source filed them. The rule behind the calls is not given here. Bridge positions count the residues as written; N and C are the ends. Square brackets hold non-standard residues; d marks the D form. Peptide text beside a SMILES is read from it. dPhe(4-I) = N[C@H](Cc1ccc(I)cc1)C(=O)O; 2Nal = N[C@@H](Cc1ccc2ccccc2c1)C(=O)O; hArg = N=C(N)NCCCC[C@H](N)C(=O)O; Cit = NC(=O)NCCC[C@H](N)C(=O)O; Orn = NCCC[C@H](N)C(=O)O; Dab = NCC[C@H](N)C(=O)O; Dap = NC[C@H](N)C(=O)O

Legend:
[1] = molecular target: T1, Melanocortin receptor 5 (Mus musculus, UniProt P41149); assay: Binding affinity to mouse MC5R expressed in HEK293 cells coexpressing CRE/beta-galactosidase assessed as inhibition constant; format: cell-based
T1 sequence (P41149 whole entry): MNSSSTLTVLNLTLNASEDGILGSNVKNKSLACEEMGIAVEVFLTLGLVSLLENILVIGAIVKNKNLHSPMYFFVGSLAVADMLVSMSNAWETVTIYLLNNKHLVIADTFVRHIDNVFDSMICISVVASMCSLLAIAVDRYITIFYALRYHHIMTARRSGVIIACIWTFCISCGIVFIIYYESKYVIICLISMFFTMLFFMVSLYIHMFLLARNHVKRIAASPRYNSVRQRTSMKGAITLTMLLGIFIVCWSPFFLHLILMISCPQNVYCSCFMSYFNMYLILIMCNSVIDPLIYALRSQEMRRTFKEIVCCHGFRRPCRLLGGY

[2] = molecular target: Melanocyte-stimulating hormone receptor (Homo sapiens, UniProt Q01726); assay: Binding affinity to human MC1R
Chain of Melanocyte-stimulating hormone receptor (Homo sapiens, UniProt Q01726) (Q01726 whole entry): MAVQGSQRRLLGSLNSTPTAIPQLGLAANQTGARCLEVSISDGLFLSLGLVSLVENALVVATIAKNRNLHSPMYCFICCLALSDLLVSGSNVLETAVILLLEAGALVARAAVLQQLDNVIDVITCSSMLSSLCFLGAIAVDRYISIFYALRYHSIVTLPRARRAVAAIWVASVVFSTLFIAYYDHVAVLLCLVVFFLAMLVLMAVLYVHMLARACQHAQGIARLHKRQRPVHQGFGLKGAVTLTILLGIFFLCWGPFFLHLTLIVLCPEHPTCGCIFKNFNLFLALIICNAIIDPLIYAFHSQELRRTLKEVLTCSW

[3] = molecular target: T1, Melanocortin receptor 5; assay: Agonist activity against mouse MC5R expressed in HEK293 cells assessed as increase in cAMP level incubated for 2 hrs by AlphaScreen assay; format: functional, cell-based
[4] = molecular target: T2, Melanocortin receptor 4 (Mus musculus, UniProt P56450); assay: Agonist activity against mouse MC4R expressed in HEK293 cells assessed as increase in cAMP level incubated for 2 hrs by AlphaScreen assay; format: functional, cell-based
T2 sequence (P56450 whole entry): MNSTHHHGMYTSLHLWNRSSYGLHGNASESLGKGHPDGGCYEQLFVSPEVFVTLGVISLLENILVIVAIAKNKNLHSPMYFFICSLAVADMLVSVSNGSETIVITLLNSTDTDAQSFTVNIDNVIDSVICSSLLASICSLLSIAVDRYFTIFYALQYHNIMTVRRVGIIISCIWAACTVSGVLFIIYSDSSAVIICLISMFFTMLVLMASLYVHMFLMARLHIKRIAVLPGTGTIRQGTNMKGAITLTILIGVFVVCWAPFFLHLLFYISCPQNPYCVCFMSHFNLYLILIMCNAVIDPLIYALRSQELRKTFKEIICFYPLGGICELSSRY

[5] = molecular target: T3, Melanocyte-stimulating hormone receptor (Mus musculus, UniProt Q01727); assay: Agonist activity against mouse MC1R expressed in HEK293 cells assessed as increase in cAMP level incubated for 2 hrs by AlphaScreen assay; format: functional, cell-based
T3 sequence (Q01727 whole entry): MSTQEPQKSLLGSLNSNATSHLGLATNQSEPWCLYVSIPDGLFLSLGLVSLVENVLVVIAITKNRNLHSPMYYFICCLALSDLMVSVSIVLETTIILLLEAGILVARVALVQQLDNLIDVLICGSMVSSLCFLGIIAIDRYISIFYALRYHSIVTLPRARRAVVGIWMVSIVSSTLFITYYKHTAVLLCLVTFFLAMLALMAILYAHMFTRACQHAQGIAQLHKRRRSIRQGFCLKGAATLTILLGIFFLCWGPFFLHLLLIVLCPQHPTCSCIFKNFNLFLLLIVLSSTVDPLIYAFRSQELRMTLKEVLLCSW

[6] = molecular target: T4, Melanocortin receptor 3 (Mus musculus, UniProt P33033); assay: Agonist activity against mouse MC3R expressed in HEK293 cells assessed as increase in cAMP level incubated for 2 hrs by AlphaScreen assay; format: functional, cell-based
T4 sequence (P33033 whole entry): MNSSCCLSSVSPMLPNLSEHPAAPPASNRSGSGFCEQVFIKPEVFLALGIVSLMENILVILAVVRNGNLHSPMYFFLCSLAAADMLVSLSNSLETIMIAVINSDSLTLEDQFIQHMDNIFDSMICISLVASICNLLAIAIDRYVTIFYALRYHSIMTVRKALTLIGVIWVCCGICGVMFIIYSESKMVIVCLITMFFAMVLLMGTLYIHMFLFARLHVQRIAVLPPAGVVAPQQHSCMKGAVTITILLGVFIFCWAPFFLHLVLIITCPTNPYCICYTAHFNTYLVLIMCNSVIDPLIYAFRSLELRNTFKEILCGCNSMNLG

[7] = molecular target: T2, Melanocortin receptor 4; assay: Binding affinity to mouse MC4R expressed in HEK293 cells assessed as inhibition constant by schild plot analysis; format: cell-based
[8] = molecular target: T3, Melanocyte-stimulating hormone receptor; assay: Partial agonist activity against mouse MC1R expressed in HEK293 cells assessed as increase in cAMP level incubated for 2 hrs by AlphaScreen assay; format: functional, cell-based
[9] = molecular target: T4, Melanocortin receptor 3; assay: Binding affinity to mouse MC3R expressed in HEK293 cells assessed as inhibition constant by schild plot analysis; format: cell-based
[10] = system: Mus musculus; assay: In vivo antagonist activity MC4R in wild type C57BL/6J mouse assessed as increase in food intake at 10 to 15 nmol per mouse, IT administered directly into the spinal canal and measured for 24 hrs; format: functional, organism-based; conditions: dose 10-15 nmol
Method in brief: (§1)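 Wild-type male and female mice (mixed 129/Sv×C57BL/6J, in-house colony) on a reversed 12-h light/dark cycle with chow ad libitum. Crossover design with 6–7 days between treatments. […] Cumulative food intake weighed at 0–72 h. n ≥ 8 per group; two-way ANOVA against vehicle.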

[11] = system: Mus musculus; assay: In vivo antagonist activity MC4R in wild type C57BL/6J mouse assessed as increase in food intake at 15 nmol per mouse, IT administered directly into the spinal canal and measured for 2 to 6 hrs; format: functional, organism-based; conditions: time 2-6 hrs; method in brief: as §1
[12] = system: Mus musculus; assay: In vivo antagonist activity MC4R in wild type C57BL/6J mouse assessed as increase in food intake at 10 nmol per mouse, IT administered directly into the spinal canal and measured for 4 to 6 hrs; format: functional, organism-based; conditions: time 4-6 hrs; method in brief: as §1
[13] = Toxicity in C57BL/6J mouse assessed as reduction in body weight at 10 to 15 nmol per mouse, IT measured for 24 to 48 hrs; conditions: in vivo, other, dose lower 10 nmol, time lower 24 hrs, dose upper 15 nmol, time upper 48 hrs
Method in brief: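 Wild-type male and female mice (129/Sv×C57BL/6J) in a crossover design, given 10 or 15 nmol intrathecally in 5 μL DMSO/water vehicle. Body weight recorded at 0, 24 and 48 h and compared with vehicle-treated controls.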

[14] = molecular target: T1, Melanocortin receptor 5; assay: Binding affinity to mouse MC5R expressed in HEK293 cells assessed as inhibition constant by schild plot analysis; format: cell-based
[15] = molecular target: T3, Melanocyte-stimulating hormone receptor; assay: Binding affinity to mouse MC1R expressed in HEK293 cells assessed as inhibition constant by schild plot analysis; format: cell-based
[16] = molecular target: T3, Melanocyte-stimulating hormone receptor; assay: Binding affinity to mouse MC1R expressed in HEK293 cells coexpressing CRE/beta-galactosidase assessed as inhibition constant; format: cell-based

EC50 [3] [µM]	EC50 [4] [µM]	EC50 [6] [µM]	SMILES	further results
–	–	–	CCCC[C@H](NC(C)=O)C(=O)N[C@H]1CC(=O)NCCCC[C@@H](C(N)=O)NC(=O)[C@@H](Cc2ccc3ccccc3c2)NC(=O)[C@H](CCCNC(=N)N)NC(=O)[C@@H](Cc2ccc3ccccc3c2)NC(=O)[C@H](Cc2cn(C)cn2)NC1=O	Ki [1]: 0.063 µM
–	–	–	CC(C)[C@H](NC(=O)[C@@H]1CCC(=O)NCC(=O)N[C@@H](C2CCCC2)C(=O)N[C@H](Cc2ccc3ccccc3c2)C(=O)N[C@@H](CCCNC(=N)N)C(=O)N[C@@H](Cc2c[nH]c3ccccc23)C(=O)N1)C(=O)N[C@H](C(=O)NCC(N)=O)C(C)C	Ki [2]: 0.053 µM
> 100	> 100	> 100	CC(=O)N[C@H](Cc1ccc(I)cc1)C(=O)N[C@@H](CCC(=O)O)C(=O)N[C@@H](Cc1ccc2ccccc2c1)C(=O)N[C@@H](CCCNC(=N)N)C(N)=O (Ac-[dPhe(4-I)]E[2Nal]R-NH2)	EC50 [5]: > 100 µM
> 100	> 100	–	CC(=O)N[C@H](Cc1ccc(I)cc1)C(=O)N[C@@H](Cc1c[nH]cn1)C(=O)N[C@@H](Cc1ccc2ccccc2c1)C(=O)N[C@@H](CCCNC(=N)N)C(N)=O (Ac-[dPhe(4-I)]H[2Nal]R-NH2)	Ki [7]: 0.1 µM
–	> 100	–	CC(=O)N[C@H](Cc1ccc(I)cc1)C(=O)N[C@@H](CCCCN)C(=O)N[C@@H](Cc1ccc2ccccc2c1)C(=O)N[C@@H](CCCNC(=N)N)C(N)=O (Ac-[dPhe(4-I)]K[2Nal]R-NH2)	–
> 100	> 100	–	CC(=O)N[C@H](Cc1ccc(I)cc1)C(=O)N[C@@H](CCCNC(=N)N)C(=O)N[C@@H](Cc1ccc2ccccc2c1)C(=O)N[C@@H](Cc1c[nH]cn1)C(N)=O (Ac-[dPhe(4-I)]R[2Nal]H-NH2)	EC50 [8]: 0.4 µM; Ki [9]: 0.1 µM
> 100	> 100	> 100	CC(=O)N[C@H](Cc1ccc(I)cc1)C(=O)N[C@@H](CCCNC(=N)N)C(=O)N[C@@H](Cc1ccc2ccccc2c1)C(=O)N[C@@H](CCCNC(N)=O)C(N)=O (Ac-[dPhe(4-I)]R[2Nal][Cit]-NH2)	EC50 [5]: > 100 µM
> 100	> 100	> 100	CC(=O)N[C@H](Cc1ccc(I)cc1)C(=O)N[C@@H](CCCNC(=N)N)C(=O)N[C@@H](Cc1ccc2ccccc2c1)C(=O)N[C@@H](CCN)C(N)=O (Ac-[dPhe(4-I)]R[2Nal][Dab]-NH2)	EC50 [8]: 1.1 µM
> 100	> 100	> 100	CC(=O)N[C@H](Cc1ccc(I)cc1)C(=O)N[C@@H](CCCNC(=N)N)C(=O)N[C@@H](Cc1ccc2ccccc2c1)C(=O)N[C@@H](CN)C(N)=O (Ac-[dPhe(4-I)]R[2Nal][Dap]-NH2)	–
–	–	–	CC(=O)N[C@H](Cc1ccc(I)cc1)C(=O)N[C@@H](CCCNC(=N)N)C(=O)N[C@@H](Cc1ccc2ccccc2c1)C(=O)N[C@@H](CCCN)C(N)=O (Ac-[dPhe(4-I)]R[2Nal][Orn]-NH2)	Activity [10]: inactive; Activity [11]: Active; Activity [12]: Active; Activity [13]: Non-Toxic
> 100	> 100	> 100	CC(=O)N[C@H](Cc1ccc(I)cc1)C(=O)N[C@@H](CCCNC(=N)N)C(=O)N[C@@H](Cc1ccc2ccccc2c1)C(=O)N[C@@H](CCCCNC(=N)N)C(N)=O (Ac-[dPhe(4-I)]R[2Nal][hArg]-NH2)	Ki [14]: 1 µM
> 100	> 100	–	CC(=O)N[C@H](Cc1ccc(I)cc1)C(=O)N[C@@H](CCCNC(N)=O)C(=O)N[C@@H](Cc1ccc2ccccc2c1)C(=O)N[C@@H](CCCNC(=N)N)C(N)=O (Ac-[dPhe(4-I)][Cit][2Nal]R-NH2)	–
> 100	> 100	> 100	CC(=O)N[C@H](Cc1ccc(I)cc1)C(=O)N[C@@H](CN)C(=O)N[C@@H](Cc1ccc2ccccc2c1)C(=O)N[C@@H](CCCNC(=N)N)C(N)=O (Ac-[dPhe(4-I)][Dap][2Nal]R-NH2)	Ki [15]: 0.1 µM; EC50 [5]: > 100 µM
> 100	> 100	> 100	CC(=O)N[C@H](Cc1ccc(I)cc1)C(=O)N[C@@H](CCCN)C(=O)N[C@@H](Cc1ccc2ccccc2c1)C(=O)N[C@@H](CCCNC(=N)N)C(N)=O (Ac-[dPhe(4-I)][Orn][2Nal]R-NH2)	Ki [7]: 0.1 µM
–	> 100	–	CC(=O)N[C@H](Cc1ccc(I)cc1)C(=O)N[C@H](CCCCN)C(=O)N[C@@H](Cc1ccc2ccccc2c1)C(=O)N[C@@H](CCCNC(=N)N)C(N)=O (Ac-[dPhe(4-I)][dK][2Nal]R-NH2)	EC50 [5]: > 100 µM
–	–	–	C[C@@H]1NC(=O)[C@H](CC(N)=O)NC(=O)[C@H](Cc2ccccc2)NC(=O)[C@H](Cc2ccccc2)NC(=O)[C@H](CCCN=C(N)N)NC(=O)[C@@H](NC(=O)[C@@H](N)Cc2ccc(O)cc2)CCC(=O)NC[C@@H](C(=O)N[C@@H](Cc2ccc(O)cc2)C(N)=O)NC(=O)[C@H](Cc2ccccc2)NC1=O (H-YERFFNAF[Dap]Y-NH2; lactam 2-9)	Ki [16]: 1.2 µM
